From ChEMBL document CHEMBL3526003, “Pharmacokinetics of the monohydroxy derivative of oxcarbazepine and its enantiomers after a single intravenous dose given as racemate compared with a single oral dose of oxcarbazepine” (Drug Metab Dispos, 2011) come the findings set out here.

Data set [1] is described as follows: Total plasma clearance in human treated with monohydroxy derivative of OXC at 150 mg, iv administered as single dose by high-performance liquid chromatography. In kind it is ADME, organism-based. In short, it runs like this:
(§1)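 Pilot study: single intravenous racemic MHD at 150, 200 or 250 mg, one subject per dose. Plasma was sampled to 72 h and analysed by HPLC. Total plasma clearance was computed as Dose/AUC, with AUC from the linear trapezoidal rule.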

A short description of data set [2]: Drug excretion in human urine assessed as total amount of drug eliminated treated with oxcarbazepine at 300 mg, po administered as one-film coated tablet by high-performance liquid chromatography. Format: ADME, organism-based. Particulars: read-out: Ae. In short, it runs like this:
(§2)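 300 mg oral tablet given to 12 healthy adults. Urine was collected in fractions up to 72 h and kept at 2–8 °C, then frozen at -20 °C. Analytes were measured by HPLC before and after β-glucuronidase hydrolysis (pH 6.7, 37 °C, about 15 h). Renal clearance was Ae/plasma AUC. Urinary terminal half-life came from log-linear slopes between 4–18 h and 40–64 h.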

The nature of data set [3]: AUC (0 to 72 hrs) in human treated with monohydroxy derivative of OXC at 150 mg, iv administered as single dose by high-performance liquid chromatography. On the set-up: dose 150 mg, time < 72 hr, route intravenous. Format: ADME, organism-based. As to conditions: plasma. In short, it runs like this:
(§3)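 Pilot ascending-dose study: one healthy subject per level received 150, 200 or 250 mg racemic MHD intravenously as a single dose. Plasma was sampled to 72 h and assayed by non-enantioselective and enantioselective HPLC. AUC(0-72h) was computed by the linear trapezoidal method.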

Data set [4] is described as follows: Renal clearance in human treated with oxcarbazepine at 300 mg, po administered as one-film coated tablet by high-performance liquid chromatography. As to conditions: in vivo. Format: ADME, organism-based, Kidney. In short, it runs like this: as §2
Data set [5] can be described thus: Apparent terminal half life in human plasma treated with monohydroxy derivative of OXC at 250 mg, iv administered as infusion over 30 mins by high-performance liquid chromatography. Particulars: read-out: betat1/2(app) (converted). In kind it is ADME, organism-based. In short, it runs like this:
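Healthy adult volunteers (6 male, 6 female), randomized two-way crossover with at least one week washout; single 250 mg racemic MHD infused i.v. over 30 min. Heparinized plasma sampled 0–30 min then 1–72 h after start of infusion, stored -80 C; enantiomers quantified by enantioselective HPLC.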

Data set [6] is described as follows: AUC (0 to 72 hrs) in human treated with monohydroxy derivative of OXC at 200 mg, iv administered as single dose by high-performance liquid chromatography. Particulars: plasma. In kind it is ADME, organism-based. On the set-up: time < 72 hr, dose 200 mg, route intravenous. In short, it runs like this: as §3
Data set [7] in a line: Cmax in human treated with oxcarbazepine at 300 mg, po administered as one-film coated tablet by high-performance liquid chromatography. Format: ADME, organism-based. Details: dose 300 mg, route oral. As to conditions: in vivo. In short, it runs like this:
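Healthy adults (6 male, 6 female), single 300 mg film-coated tablet by mouth, fasting, in a randomized two-way crossover with at least one week of washout. Venous heparinized blood was drawn at 0–72 h. Plasma was separated at 2200 g and stored at -80 °C. Non-enantioselective and enantioselective HPLC were used. Cmax/tmax were the observed peak; AUC was by linear trapezoidal rule.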

Data set [8] can be described thus: AUC (0 to 72 hrs) in human treated with monohydroxy derivative of OXC at 250 mg, iv administered as single dose by high-performance liquid chromatography. In kind it is ADME, organism-based. Details: dose 250 mg, time < 72 hr, route intravenous. Particulars: plasma. In short, it runs like this: as §3
A short description of data set [9]: Tmax in human treated with oxcarbazepine at 300 mg, po administered as one-film coated tablet by high-performance liquid chromatography. Format: ADME, organism-based. Particulars: in vivo. In short, it runs like this: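 Healthy adults (6 male, 6 female) took a single dose under fasting conditions in an open randomized two-way crossover with at least one week washout. Heparinized plasma was sampled at 0, 1, 2, 3, 4, 6, 8, 10, 24, 32, 48, 56 and 72 h, and stored at -80 C. Analytes were measured by HPLC (UV 210 nm for MHD). Cmax and Tmax are the highest observed concentration and its time relative to dosing.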

A short description of data set [10]: Apparent terminal half life in human plasma treated with oxcarbazepine at 300 mg, po administered as one-film coated tablet by high-performance liquid chromatography. Format: ADME, organism-based. As to conditions: read-out: betat1/2(app) (converted). In short, it runs like this:
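Healthy adult volunteers (6 male, 6 female), randomized two-way crossover with at least one week washout; single oral 300 mg film-coated oxcarbazepine tablet, fasting. Heparinized plasma sampled 0–72 h post dose, stored -80 C; MHD enantiomers quantified by enantioselective HPLC.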

The nature of data set [11]: Renal clearance in human treated with monohydroxy derivative of OXC at 250 mg, iv administered as infusion over 30 mins by high-performance liquid chromatography. In kind it is ADME, organism-based, Kidney. As to conditions: in vivo. In short, it runs like this: (§4)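 250 mg racemic MHD infused intravenously over 30 min to 12 healthy adults. Plasma was drawn at 0 to 30 min and up to 72 h, and urine was fractionated to 72 h. Enantioselective HPLC was used. Renal clearance was Ae/AUC; Vss was CL_T·MRT (AUMC/AUC). Urinary half-life came from log-linear slopes between 4–18 h and 40–64 h.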

Data set [12] is described as follows: Total plasma clearance in human treated with monohydroxy derivative of OXC at 250 mg, iv administered as single dose by high-performance liquid chromatography. Format: ADME, organism-based. In short, it runs like this: as §1
A short description of data set [13]: Volume of distribution at steady state in human treated with monohydroxy derivative of OXC at 250 mg, iv administered as infusion over 30 mins by high-performance liquid chromatography. In kind it is ADME, organism-based. Particulars: in vivo, read-out: Vdss. In short, it runs like this: as §4
Data set [14] in a line: Terminal half life in human urine treated with monohydroxy derivative of OXC at 250 mg, iv administered as infusion over 30 mins by high-performance liquid chromatography. In kind it is ADME, organism-based. As to conditions: read-out: beta t1/2 (converted). In short, it runs like this:
as §4

Data set [15] can be described thus: Terminal half life in human urine treated with oxcarbazepine at 300 mg, po administered as one-film coated tablet by high-performance liquid chromatography. Format: ADME, organism-based. Particulars: read-out: beta t1/2 (converted). In short, it runs like this:
as §2

Data set [16] can be described thus: Total plasma clearance in human treated with monohydroxy derivative of OXC at 200 mg, iv administered as single dose by high-performance liquid chromatography. Format: ADME, organism-based. In short, it runs like this:
as §1

Data set [17] is described as follows: Tmax in human treated with monohydroxy derivative of OXC at 250 mg, iv administered as infusion over 30 mins by high-performance liquid chromatography. Format: ADME, organism-based. As to conditions: in vivo. In short, it runs like this:
(§5)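 Healthy adults (6 male, 6 female) in an open randomized two-way crossover with at least one week washout. Venous heparinized plasma was sampled at 0, 5, 10, 15, 20, 25 and 30 min and at 1-72 h after the start of infusion, and stored at -80 C. Analytes were measured by non-enantioselective and enantioselective HPLC. Tmax is the observed time of peak concentration, reported as a median.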

Data set [18] can be described thus: Cmax in human treated with monohydroxy derivative of OXC at 250 mg, iv administered as infusion over 30 mins by high-performance liquid chromatography. As to conditions: in vivo. Format: ADME, organism-based. Details: dose 250 mg, route intravenous. In short, it runs like this: as §5

With `NC(=O)N1c2ccccc2C[C@@H](O)c2ccccc21`, the clearance (commonly a measure of how efficiently the substance is removed, as volume per time) in data set [1] is 88.3 mL/min; in data set [12], 62.2 mL/min; in [16] it was 111 mL/min. Further, the dose excreted in [2] came to 4.85%. Besides, the area under the curve AUC(0-t) (as a rule, the area under the concentration-time curve up to a stated or last time point) at 72 h in [3] stood at 55.7 µM·h; in data set [6], 59.1 µM·h; in data set [8] it was 132 µM·h. In addition, in data set [4], the CL renal is 16.7 mL/min. Moreover, the half-life in data set [5] is 9 h; in data set [10], 15.8 h; in [14], 9 h; in [15] it was 7 h. The concentration in [7] peaked (Cmax) at 3000 nM. Moreover, the Tmax (commonly the time at which the peak concentration occurs) in data set [9] was 3.5 h. For the same molecule, the CL renal at 0.5 h in [11] is 15 mL/min. Moreover, the Vd in [13] is 54.7 L.
For the molecule `NC(=O)N1c2ccccc2[C@@H](O)[C@H](O)c2ccccc21`, in data set [2], the dose excreted came to 2.7%. Also, the results for the Cmax in data set [7] and in data set [18] were 200 nM and 240 nM, respectively. The results for the Tmax in data set [17] and in [9] were 8 h and 24 h, respectively.
For the molecule `NC(=O)N1c2ccccc2C[C@@H](O[C@@H]2O[C@H](C(=O)O)[C@@H](O)[C@H](O)[C@H]2O)c2ccccc21`, the dose excreted in data set [2] was found to be 5.62%. Besides, the half-life in data set [14] was 14.2 h; in [15], 10.3 h.
